# Source: PubChem BioAssay (several laboratories)
# Compounds with a hit are over-represented: about 2.3% of the library has one in this group of screens.
# E coli WT exp = growth inhibitors of wild-type E. coli, primary screen, strain BW25113, expanded library, OD600. actives 0.15% (n = 98,000). growth inhibition, % at 100 µM. OD600 absorbance;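 active = growth inhibition above about 50% at one test dose, limit read from the data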;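 also: growth measured after 20 h incubation at 37 °C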
# Ecoli tolC = growth inhibitors of E. coli tolC mutant, primary screen, strain BW25113 ΔtolC::kan, 384-well. AID 573, 2007. actives 2.2% (n = 65,000). OD615. growth inhibition, % at 10 µM (by protocol);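 active = growth inhibition at or above a cutoff equal to the mean over every tested compound plus 3 SD, cut at about 60% in these data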;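 also: growth measured after 20 h incubation at 37 °C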
#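 Test system: E. coli BW25113 ΔtolC::kan bacteria; incubation: 37 °C, 20 h exposure; medium: LB broth supplemented with 50 µg/mL kanamycin; read-out basis: percent growth inhibition; signal: A615 absorbance measurement; compound: 10 µM final, single dose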
# PTK2B oligo ant = antagonists of Pyk2 self-association, primary screen, Q293 cells, FERM NanoBiT luminescence, HTS | actives 0.83% (n = 99,000) | z-score (the deposit names both 25 µM and 10 µM) | stronger effect = lower value | Protein-tyrosine kinase 2-beta (Homo sapiens), Q14289;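 active = Z-score of -3 or lower, scaled per plate to the spread of control and sample wells; inactive = z-score above -3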;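 also: negative z-score means lost luminescence so less FERM oligomerization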
# Mac1 fbg enh = enhancers of CD11b/CD18 adhesion to fibrinogen, primary screen, K562 cells, luminescence. activation, % at 10 µM. AID 1499, 2009. Integrin beta-2 (Homo sapiens) + Integrin alpha-M (Homo sapiens), P05107+P11215. actives 0.07% (n = 93,000). ATPlite luminescence;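 active = 10 µM primary screen giving 50% or more activity, confirmed by 40% or more on retest at that dose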
# Target sequence (P05107 whole entry, looked up, other chains not shown): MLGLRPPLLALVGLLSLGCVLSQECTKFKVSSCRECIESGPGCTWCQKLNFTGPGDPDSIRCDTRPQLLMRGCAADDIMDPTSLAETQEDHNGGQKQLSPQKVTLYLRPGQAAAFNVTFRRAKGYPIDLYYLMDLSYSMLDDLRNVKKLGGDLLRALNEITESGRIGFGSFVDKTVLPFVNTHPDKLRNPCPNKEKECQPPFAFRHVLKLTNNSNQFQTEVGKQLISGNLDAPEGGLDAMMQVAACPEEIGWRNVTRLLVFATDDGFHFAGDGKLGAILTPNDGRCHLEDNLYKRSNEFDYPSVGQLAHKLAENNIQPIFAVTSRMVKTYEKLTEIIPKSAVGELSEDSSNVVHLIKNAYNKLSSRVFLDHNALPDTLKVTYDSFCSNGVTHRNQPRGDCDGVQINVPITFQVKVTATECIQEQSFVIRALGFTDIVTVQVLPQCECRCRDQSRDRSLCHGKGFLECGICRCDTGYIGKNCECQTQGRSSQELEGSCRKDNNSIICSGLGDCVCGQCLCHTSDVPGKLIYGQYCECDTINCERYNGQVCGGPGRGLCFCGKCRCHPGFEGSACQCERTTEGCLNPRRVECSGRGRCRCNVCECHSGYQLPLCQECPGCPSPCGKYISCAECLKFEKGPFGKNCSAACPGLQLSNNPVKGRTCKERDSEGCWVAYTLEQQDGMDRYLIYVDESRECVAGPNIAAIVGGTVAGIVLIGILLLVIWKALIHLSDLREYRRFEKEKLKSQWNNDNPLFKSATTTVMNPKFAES
# Mac1 fbg inh = inhibitors of CD11b/CD18 adhesion to fibrinogen, primary screen, K562 cells, luminescence; Integrin beta-2 (Homo sapiens) + Integrin alpha-M (Homo sapiens), P05107+P11215; ATPlite luminescence; Mn2+ added to activate the integrin; inhibition, % at 10 µM; actives 0.54% (n = 93,000); AID 1497, 2009;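 active = primary inhibition of 50% or more at 10 µM, then 40% or more on retest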
# * = called active by the depositor; · = no result shown.
SMILES,E coli WT exp,Ecoli tolC,PTK2B oligo ant,Mac1 fbg enh,Mac1 fbg inh
C#CCn1c(S(=O)(=O)Cc2ccccc2Cl)nc(-c2ccccc2)c1-c1ccccc1,-10,·,-3.5*,-3,10
Cc1ccc(NC(=S)Nc2ccc(Cl)c(Cl)c2)c(OC(F)F)c1,·,·,·,-10,99
Cc1ccccc1CN(c1ccc(C(=O)Nc2ccccc2C(=O)NCc2ccco2)cc1)S(C)(=O)=O,-11,·,-3.6*,-3,16
COCC(C)n1c(-c2ccc3c(c2)NC(=O)CO3)csc1=Nc1ccc(OC(F)F)cc1 (stereo unspecified),-5,·,0.86,-10,96*
CCn1c2ccccc2c2nc3cc(S(=O)(=O)N4CCOCC4)ccc3nc21,-2,8,-1.6,-4,57*
Cc1cccc(CN2CCN(C(=O)CCl)CC2)c1,·,·,0.86,0,-1
O=C(CSc1n[nH]c(-c2ccccc2Br)n1)NCCN1C(=O)CSC1=O,·,·,·,2,-4
CC(C)C(=O)Nc1ncc2c(n1)CC(c1cccs1)CC2=O (stereo unspecified),·,·,0.04,·,·
COc1ccccc1NC(=O)c1ccc(Cl)c(S(=O)(=O)N2CCOCC2)c1,2,4,0.55,-3,2
Oc1ccccc1-c1cc(-c2ccccc2Cl)[nH]n1,4,100*,-0.63,0,6
CCN=c1scc(-c2ccc3c(c2)NC(=O)CO3)n1N=C1CCCC1,-4,13,2.8,-8,98*
CCOC(=O)c1ccc(N2C(=O)c3n[nH]c(C)c3C2c2ccc(OC)cc2OC)cc1 (stereo unspecified),·,68*,-3.2*,·,·
Cc1ccc(Sc2cc(Cl)nc(N)n2)cc1,-1,·,-0.3,-4,15
Cc1cccc(N2CCN(C(=O)c3c(C)nn(Cc4ccccc4Cl)c3C)CC2)c1C,-18,·,0.24,-4,52*
CCCn1c(N2CCC(Cc3ccccc3)CC2)nc2c1c(=O)[nH]c(=O)n2C,-2,53,-1.5,-1,1
O=C(Nc1nnc(-c2ccccc2)o1)c1ccc(Cl)cc1,49,99*,1.3,0,16
NC(=S)N/N=C/c1ccc(-c2cc(Cl)ccc2Cl)o1,0,·,-3*,-1,-36
CC(C)(C)NC(=O)NC(=O)COC(=O)c1cc(=O)[nH]c2ccccc12,5,·,-3.8*,0,-17
COc1cccc(N(C(=O)Cn2nnc(-c3ccc(C)cc3)n2)C(C(=O)NC(C)(C)C)c2c[nH]c3ccccc23)c1 (stereo unspecified),-16,·,0.34,·,·
CCCCn1c(NC(C)CC)nc2c1c(=O)[nH]c(=O)n2C (stereo unspecified),9,8,-0.68,-3,-13
COc1cccc(-n2nnnc2SCC(=O)Nc2nc3c(s2)CCCC3)c1,·,·,-0.54,·,·
CCOc1cc(CNCCO)cc(Br)c1OCc1ccccc1Cl,48,·,1.1,-7,74*
Cc1ccc(NC(=O)c2ccccc2O)cc1,43,92*,-0.94,·,·
O=C(Cc1ccccc1)Nc1ccccc1N1CCN(c2ccccc2)CC1,0,63*,-0.53,-4,-21
CCOC(=O)C(=CNc1ccc(C)cc1C)C(=O)OCC,-5,·,-3.2*,-2,3
SMILES,E coli WT exp,Ecoli tolC,PTK2B oligo ant,Mac1 fbg enh,Mac1 fbg inh
CNc1nc(Nc2ccc(C(C)=O)cc2)nc(OC(C(F)(F)F)C(F)(F)F)n1,-3,67*,-3.2*,-1,-4
CCOC(=O)CCSc1nc(-c2ccccc2)cc(C(F)(F)F)n1,·,·,0.05,·,·
COc1ccc(Cl)cc1C(=O)N(Cc1nc(-c2cccc(C)c2)no1)C(C)C,-14,56,·,4,8
Oc1ccccc1N=Nc1nc(-c2ccccc2)c(-c2ccccc2)[nH]1,-10,·,-3.8*,-4,0
CCOC(=O)c1c(C)[nH]c(C)c1C(=O)COC(=O)c1ccc(Cl)c(S(=O)(=O)NCc2ccccc2)c1,-12,·,-1.9,-6,13
CCN(C(=O)CSc1nnc2ccccn12)c1c(N)n(Cc2ccccc2)c(=O)[nH]c1=O,·,·,·,0,24
CCCN(CC1CC1)C(=O)CSc1nnc(-c2cc(-c3cccs3)nc3ccccc23)o1,-18,·,-0.96,-4,1
CN(C)CCCC1(O)c2ccccc2C=Cc2ccccc21,·,·,0.26,·,·
Clc1ccc(OCc2nn3c(C4CCCCC4)nnc3s2)cc1,-7,97*,1.7,-2,-12
O=S(=O)(Nc1cccc2cccnc12)c1ccc(S(=O)(=O)N2CCCC2)cc1,-4,81*,-1.9,-3,12
CC(=O)c1ccc(C(=O)Nc2nnc(-c3ccc(Cl)cc3)o2)cc1,·,100*,·,·,·
CCCCCOC(=O)c1cc(=O)[nH]c2ccccc12,0,19,-3.5*,-2,10
CN(c1ccccc1)c1nc(N2CCCC2)nc(-n2ccnc2)n1,12,96*,-1.1,-2,-10
c1ccc(Nc2nc(-c3cccs3)cs2)nc1,4,100*,-0.12,·,·
COc1cccc(/C(O)=C2/C(=O)C(=O)N(CCCN(C)C)C2c2cccc(Cl)c2)c1 (stereo unspecified),·,0,·,-4,-11
CC1(C)CC2(CCO1)OC(=O)CC2C(=O)NCc1ccccc1 (stereo unspecified),-8,-8,0.04,-1,-10
Cc1ccc(CNC(=O)N[C@@H](Cc2ccccc2)C(=O)O)cc1,·,·,-0.13,·,·
CCC1SC2=NC(C)=C(C(=O)OC)C(c3cccs3)N2C1=O (stereo unspecified),-1,-2,-0.49,-4,-2
COc1cc2c(cc1NC(=O)CN(C)Cc1nc3ccccc3c(=O)[nH]1)oc1ccccc12,-1,1,-3.4*,-2,-3
Cc1ccc(-c2noc(CCC(=O)N3CCCc4ccccc43)n2)cc1,3,92*,-0.12,-3,5
CN1/C(=C\C(=O)COC(=O)C2COc3ccccc3O2)C(C)(C)c2ccccc21 (stereo unspecified),-11,-1,-0.79,3,-16
COc1ccc(C2C(C(C)=O)=C(O)C(=O)N2c2ccc(Br)cn2)cc1 (stereo unspecified),-11,·,-0.92,·,·
Cc1ccc(S(=O)(=O)N2CCN(C(C(=O)Nc3ccc(F)cc3)c3ccccc3)CC2)cc1 (stereo unspecified),·,·,·,-5,1
Cc1cccc(N=c2oc3cc(O)ccc3cc2C(N)=O)c1,8,98*,-1.4,-6,25
O=c1c2c3nc4ccccc4nc3n(/N=C/c3cccs3)c2ncn1-c1ccccc1,·,28,·,0,3
